Only some compounds are listed: those with a hit (about 12% of all), similar ones and a draw of the others.
WT yeast gro inh – growth inhibition of WT strain, primary screen, mitochondrial fusion inhibitor project, WT and mutant strains, chemical genetic | AID 1362, 2008 | mitochondrial fusion phenotypic screen | hit rate 2.1% among 190,000 | inhibition, % at 10 µM; in the data active means inhibition above about 58%; tested in S. cerevisiae
KCC2 mod – KCC2 cotransporter modulators, thallium flux, primary screen, cell-based, HEK293 KCC2, FluoZin-2 fluorescence, MLSMR | Solute carrier family 12 member 5 (Homo sapiens), Q9H2X9 | B-score of Tl+ flux slope (higher = more flux/activation; lower = inhibition) at 10 µM | KCC2 cells, thallium flux FluoZin-2 fluorescence | AID 1456, 2008 | hit rate 2.2% among 190,000;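 active means thallium flux slope and its plate-corrected score both differing from the plate sample mean at a set confidence after two filtering rounds, in either direction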;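 further: slope of fluorescence scaled to starting intensity during 10 to 20 s after thallium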
Target sequence (Q9H2X9 whole entry, looked up): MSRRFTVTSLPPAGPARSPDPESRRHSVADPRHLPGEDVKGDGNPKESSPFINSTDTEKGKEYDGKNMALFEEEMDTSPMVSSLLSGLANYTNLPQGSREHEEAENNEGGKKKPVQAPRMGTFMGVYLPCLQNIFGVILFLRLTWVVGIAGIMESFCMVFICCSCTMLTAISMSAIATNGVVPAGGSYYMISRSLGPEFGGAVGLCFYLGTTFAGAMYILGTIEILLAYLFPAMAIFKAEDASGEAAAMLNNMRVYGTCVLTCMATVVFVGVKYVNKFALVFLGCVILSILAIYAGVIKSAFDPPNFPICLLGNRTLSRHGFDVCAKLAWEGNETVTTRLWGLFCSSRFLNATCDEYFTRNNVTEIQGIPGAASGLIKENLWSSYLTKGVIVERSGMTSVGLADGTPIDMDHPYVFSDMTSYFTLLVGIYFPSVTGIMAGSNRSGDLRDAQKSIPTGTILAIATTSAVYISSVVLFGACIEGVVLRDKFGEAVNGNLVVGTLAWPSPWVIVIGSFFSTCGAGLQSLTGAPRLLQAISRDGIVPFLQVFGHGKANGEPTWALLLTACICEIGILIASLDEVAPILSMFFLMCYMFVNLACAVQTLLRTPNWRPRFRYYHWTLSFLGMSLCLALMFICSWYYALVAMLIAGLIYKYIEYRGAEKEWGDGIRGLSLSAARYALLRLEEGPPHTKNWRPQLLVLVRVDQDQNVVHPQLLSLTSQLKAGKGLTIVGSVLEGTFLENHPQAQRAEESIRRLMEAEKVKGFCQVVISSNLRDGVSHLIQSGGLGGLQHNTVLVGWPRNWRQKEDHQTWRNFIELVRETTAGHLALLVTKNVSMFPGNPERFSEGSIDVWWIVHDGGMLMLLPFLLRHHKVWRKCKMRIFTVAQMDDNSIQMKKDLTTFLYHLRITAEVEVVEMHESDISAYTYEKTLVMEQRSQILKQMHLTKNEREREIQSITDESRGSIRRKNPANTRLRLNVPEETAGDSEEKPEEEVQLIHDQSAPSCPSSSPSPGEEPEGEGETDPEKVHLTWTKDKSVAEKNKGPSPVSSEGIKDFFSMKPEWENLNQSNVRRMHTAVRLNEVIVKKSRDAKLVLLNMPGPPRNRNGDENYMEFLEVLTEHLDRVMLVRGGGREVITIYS
Diaph act CS – compounds boosting diaphorase resazurin reduction – biochemical, uHTS, resorufin fluorescence, counter-screen for diaphorase-coupled primary assays, primary screen | Diaphorase/resazurin coupled assay, 16 min; stronger effect = higher value; 1 = vehicle wells, 0 = NADH-free wells | activation factor at 20 µM | hit rate 0.005% among 190,000 | AID 1229, 2008;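 active means diaphorase activity raised at least twofold by the compound at 20 µM; inactive means activation factor below 2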
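System – purified diaphorase enzyme from Clostridium kluyveri · Input – enzyme 0.07 U/mL final · Also added – final NADH 0.114 mM, resazurin 0.1 mM · Measured by – fluorescence of resorufin, 544 nm excitation, 590 nm emission · Timing – 16 min enzyme reaction, ambient temperature · Measure – resorufin increase flagging diaphorase activators or reducers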
L major viab – Leishmania major promastigote growth inhibition, primary screen | Leishmania major promastigotes, resazurin fluorescence viability | inhibition, % at 10 µM | hit rate 9% among 200,000 | AID 1063, 2008; in the data active means inhibition above about 50%;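 further: promastigotes grown with compound for 44 hours at 28 °C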
Diaphorase inh – diaphorase inhibitors and chemical oxidizers, primary screen, counter-screen for diaphorase-coupled primary assays, biochemical, uHTS, resorufin fluorescence. diaphorase resazurin-to-resorufin fluorescence, NADH, 16 min; bacterial (C. kluyveri) enzyme, not human. inhibition, % at 20 µM. hit rate 0.69% among 190,000;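 active means primary screen inhibition at 20 µM above a set limit, cut at about 50% in these data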;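 further: plate controls were DMSO with full reaction for no effect and wells lacking NADH for full effect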
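Assay system: diaphorase enzyme from Clostridium kluyveri. Quantity: enzyme working solution with 0.14 U/mL diaphorase. Schedule: reaction incubation of 16 min at room temperature. Technique: resorufin fluorescence, excitation 544 nm, emission 590 nm. Controls: No-NADH positive control and DMSO neutral control.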
ROMK mod – ROMK potassium channel modulators, primary screen, cell-based, thallium flux, MLSMR library. Tet-inducible ROMK, thallium flux fluorescence; actives lie on both sides. B-score at 10 µM. hit rate 2% among 130,000;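 active means signal ratio slope over the read window, or its plate-corrected B-score, at least 3 SD from the plate mean, either direction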;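 further: B-score of the F/F0 ratio slope over 7 to 12 s after thallium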
Active calls of the source: *; nt = no result shown.

SMILES	WT yeast gro inh	KCC2 mod	Diaph act CS	L major viab	Diaphorase inh	ROMK mod
COCCOC(=O)c1c(C)oc2ccc(NS(=O)(=O)c3ccccc3)cc12	22.4	-0.0257	0.8	7.9	24.0	nt
O=C1CSC(=S)N1Cc1cccnc1	6.1	0.94	0.8	100.0*	22.3	nt
Clc1cccc(NCc2nnc(SCc3ccc(Cl)cc3Cl)o2)c1	62.0*	0.0719	0.8	-5.5	20.7	nt
Clc1nc(Nc2ccc(N3CCOCC3)cc2)c2ccccc2n1	-4.5	0.00422	1.2	19.0	-16.2	-0.932
Cn1cc(C(=O)N/N=C/c2c(O)ccc3ccccc23)ccc1=O	1.8	-0.413	0.8	99.3*	17.3	-2.97
Nc1nc(NCc2ccccc2)nc(-c2ccccc2)n1	21.0	-0.00157	0.8	3.6	16.6	nt
C=CCOc1ccc(/C=N/O)cc1Cl	3.6	0.414	0.8	38.1	18.3	nt
Cc1ccc(-c2ccc(CCC(=O)O)n2Cc2ccco2)cc1	-5.9	nt	0.9	7.4	9.3	-0.277
CCCCN=C(NNc1ccc(Br)cc1)C(=O)OCC	64.4*	-1.58	0.7	31.0	27.6	nt
CCc1cccc(OCCOCCN2CCCC2)c1	-8.8	-0.932	0.9	96.6*	8.1	nt
COc1ccc(/C=C2\SC(=O)N(CCNC(=O)Cc3coc4cc(OC)ccc34)C2=O)cc1	0.6	0.659	0.8	59.1*	16.2	1.55
Cc1ccc(S(=O)(=O)c2c(N)n(Cc3ccco3)c3nc4ccccc4nc23)cc1C	12.5	-0.385	0.9	90.6*	9.0	-2.19
Cc1cc(C)c(-c2csc(NC(=O)c3cc([N+](=O)[O-])ccc3N3CCOCC3)n2)c(C)c1	18.1	-0.696	0.9	79.3*	12.2	nt
CCCOc1ccc(/C=C2\SC(=S)N(CC3CCCO3)C2=O)cc1 (stereo not given)	17.5	-0.119	0.9	66.0*	5.6	-0.474
O=C(COC(=O)c1cc[n+]([O-])cc1)Nc1ccc([N+](=O)[O-])cc1Cl	-16.2	0.299	1	0.0	-2.4	0.171
NNC(=O)c1cc(O)c(O)c(O)c1	8.7	0.0206	0.4	-3.7	64.9*	0.038
Cc1ccccc1C(=O)N1CCC(C(=O)Nc2ccc3c(c2)OCO3)CC1	-6.8	0.883	0.9	30.4	6.8	-0.00927
N=c1sccn1CC(=O)Nc1cccc(Oc2ccccc2)c1	17.1	nt	0.9	10.4	6.6	-1.39
COc1ccc(CN2CCCC(CNC(=O)c3ccc(F)cc3)C2)c(C)c1C (stereo not given)	-3.9	-0.237	nt	79.8*	nt	-0.0345
CCCCn1c(/C=N/Nc2nc3ccccc3[nH]2)nc2ccccc21	28.5	-0.162	0.9	100.3*	11.9	nt
COc1ccc(CCC(C)Nc2ccccc2F)cc1 (stereo not given)	13.5	-0.427	0.9	-8.5	8.3	0.233
Cc1nc2nc(SCC(=O)c3cccc([N+](=O)[O-])c3)[nH]c2cc1Br	16.8	0.132	0.7	21.1	27.0	nt
Cc1[nH]c2ccccc2c1C(C[N+](=O)[O-])c1ccco1 (stereo not given)	-20.2	-0.597	0.5	13.7	51.0*	0.239
CCN(CC)C(=O)c1sc2nc(-c3cccs3)cc(-c3cccs3)c2c1N	nt	-2.51	nt	nt	nt	-0.5
CC(Sc1ccc(Cl)cc1)C(=O)Nc1ccccc1-c1ccccc1 (stereo not given)	74.5*	1.29	0.9	10.4	6.4	-0.85
SMILES	WT yeast gro inh	KCC2 mod	Diaph act CS	L major viab	Diaphorase inh	ROMK mod
CCOC(=O)C1(CCCc2ccccc2)CCN(CCCn2cccn2)CC1	6.8	nt	1.2	76.4*	-16.3	-0.881
COc1ccc(C(=O)CC(Nc2ccc([N+](=O)[O-])cc2)c2ccc(OC)cc2)cc1 (stereo not given)	6.2	-0.696	0.7	81.7*	28.0	nt
COC(=O)c1ccc(Nc2cc(C)nc(-c3ccccc3O)n2)cc1	-31.1	6.21*	0.9	-4.6	13.4	0.584
CC(=O)Nc1ccc(SC[C@H](CC(C)C)N2CCN(CC(C)C)CCC2=O)cc1	nt	0.122	nt	nt	nt	nt
S=C1NCN(CCc2ccccc2)CN1Cc1ccccc1	nt	0.0189	nt	nt	nt	1.63
COC(=O)[C@@H](N)CS	-5.8	-0.0168	1.1	2.3	-5.8	nt
CNC(=S)NC1CC2CCCC(C1)N2Cc1ccco1 (stereo not given)	15.0	nt	1	8.0	-4.2	nt
Cc1ccccc1-c1nc2cc(N)ccc2o1	1.7	nt	0.8	5.8	19.1	nt
Cc1ccc(S(=O)(=O)c2c(N)n(CCC(C)C)c3nc4ccccc4nc23)cc1	-2.5	-0.696	0.8	68.7*	17.0	0.192
S=C(Nc1ccccc1)N1CCN(C/C=C/c2ccccc2)CC1	23.0	-2.03	0.9	39.4	6.4	-0.801
O=C(COC(=O)c1cccnc1Cl)NCCC1=CCCCC1	3.4	0.71	0.9	-4.3	13.9	-0.167
Cc1cc(C)nc(N=Nc2c(O)n(Cc3ccc(Cl)cc3)c3ccccc23)n1	48.8	1.95	0.8	5.1	20.6	nt
CCOC(=O)C1=C(C)Nc2sc(C(=O)c3ccc(OC)cc3)c(N)c2C1c1ccc(C(=O)OC)cc1 (stereo not given)	40.9	0.358	0.8	71.4*	16.7	nt
CCOC(=O)c1cnc2ccc(C(=O)OC)cc2c1NCc1ccco1	4.4	-0.982	0.8	4.2	17.8	0.247
COc1ccccc1-c1cc(C(=O)N2CCc3ccccc3C2)c2ccccc2n1	38.2	-1.42	0.7	100.1*	28.4	nt
CCNS(=O)(=O)c1ccc(NC(=O)Cc2ccc(F)cc2)cc1	8.5	-0.435	0.9	38.7	8.9	nt
CCOC(=O)C1=C(O)/C(=C/c2cccc(OC)c2O)N=C1C	4.8	1.5	0.9	62.9*	8.5	-0.273
CNCCCOc1ccc(Cl)cc1C(C)(C)C	29.3	0.891	1	99.3*	4.9	-3.06
O=C(CNC(=O)c1cccc(F)c1)N/N=C/c1cc(Br)ccc1OC(=O)/C=C/c1ccco1	16.2	-2.03	0.8	84.4*	23.6	-0.431
Cc1ccc(Nc2c(N)c(=O)oc3ccccc23)cc1	-13.7	-0.39	0.8	73.4*	16.8	nt
COc1ccc(OC)c2c(C)cc(N3CCN(C(=O)c4ccc(F)cc4)CC3)nc12	9.3	-0.47	0.8	21.6	18.4	nt
CCCCNCc1cc2ccccc2o1	nt	0.3	nt	nt	nt	nt
O=C(COC(=O)CCCOc1ccc(Cl)cc1Cl)Nc1cccc(Cl)c1	70.3*	-0.387	0.8	-2.2	23.5	-1.21
